In ChEMBL document CHEMBL1127738, “14 alpha,14' beta-[Dithiobis[(2-oxo-2,1-ethanediyl)imino]]bis (7,8-dihydromorphinone) and 14 alpha,14' beta-[dithiobis[(2-oxo-2,1- ethanediyl)imino]]bis[7,8-dihydro-N-(cyclopropylmethyl)normorphinone]: chemistry and opioid binding properties” (J Med Chem, 1994):
Square brackets hold non-standard residues; d marks the D form. Peptide text beside a SMILES is read from it. * marks the point of attachment. Tyr(Nα,Nα-allyl2) = C=CCN(CC=C)[C@@H](Cc1ccc(O)cc1)C(=O)*; Aib = CC(C)(N)C(=O)O

What was measured:
Mu-type opioid receptor = Mu-type opioid receptor (Bos taurus, UniProt P79350); assay: Evaluation for the inhibition of mu opioid binding to bovine striatal membranes by the affinity ligand 0.25 nM [3H]DAMGO radiolabeled opioid; parameters: species or system Striatum, Membrane
Chain of Mu-type opioid receptor (P79350 whole entry): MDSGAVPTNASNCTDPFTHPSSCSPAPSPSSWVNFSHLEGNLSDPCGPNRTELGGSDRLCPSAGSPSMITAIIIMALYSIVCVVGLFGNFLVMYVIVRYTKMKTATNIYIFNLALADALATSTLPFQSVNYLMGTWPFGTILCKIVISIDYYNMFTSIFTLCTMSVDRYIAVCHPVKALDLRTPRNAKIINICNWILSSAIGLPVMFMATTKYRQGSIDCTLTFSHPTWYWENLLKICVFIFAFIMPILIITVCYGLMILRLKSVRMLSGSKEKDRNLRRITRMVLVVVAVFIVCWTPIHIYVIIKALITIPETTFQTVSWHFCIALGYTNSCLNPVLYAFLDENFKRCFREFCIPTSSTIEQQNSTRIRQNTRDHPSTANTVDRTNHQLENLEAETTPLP
Outline: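 Competition binding on bovine striatal membranes: twelve compound concentrations with radioligand in 1 mL of 50 mM Tris-HCl pH 7.5 at 25 °C, with 5 mM MgCl2 and 0.1 mM PMSF. Incubation was 60 min for [3H]DAMGO and [3H]U69,593 and 4 h for [3H]pCl-DPDPE. […] Filtration used PEI-soaked filters for the κ and δ ligands. Mean IC50 ± SE, three experiments.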

[1] = molecular target: Mu-type opioid receptor (Bos taurus) (UniProt P79350); assay: Effect of DTT on Wash-Resistant Inhibition of [3H]DAMGO by 10 nM
Chain of Mu-type opioid receptor (Bos taurus) (P79350 whole entry): as above
Outline: (§1)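 They were then given 40 mM DTT for 10 min at 4 °C in 2 mL of 50 mM Tris-HCl pH 7.5, followed by four centrifugal washes. […] Results are % of control without ligand or DTT; mean ± SE, three experiments in triplicate.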

[2] = molecular target: Delta-type opioid receptor (Homo sapiens) (UniProt P41143); assay: Evaluation for the ability of delta opioids to protect the [3H]DAMGO binding site from alkylation; settings: Bos taurus
Chain of Delta-type opioid receptor (Homo sapiens) (P41143 whole entry): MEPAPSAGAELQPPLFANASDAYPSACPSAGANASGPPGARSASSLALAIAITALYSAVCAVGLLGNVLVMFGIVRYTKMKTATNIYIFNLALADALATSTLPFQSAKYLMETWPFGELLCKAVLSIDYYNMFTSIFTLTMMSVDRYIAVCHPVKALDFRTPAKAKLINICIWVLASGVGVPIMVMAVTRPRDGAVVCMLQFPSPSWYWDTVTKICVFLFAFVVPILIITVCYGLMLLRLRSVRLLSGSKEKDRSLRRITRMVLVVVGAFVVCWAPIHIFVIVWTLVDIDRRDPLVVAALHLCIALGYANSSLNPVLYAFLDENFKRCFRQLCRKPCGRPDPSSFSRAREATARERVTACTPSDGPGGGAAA
Outline: (§2)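 Protection assay on TPCK-pretreated calf striatal membranes. Membranes were preincubated with 100 nM protecting opioid in 50 mM Tris-HCl pH 7.5 for 30 min at 37 °C. The disulfide ligand (40 or 80 nM) was then added for 2 min at 37 °C in 2 mL. After four centrifugal washes, 0.25 nM [3H]DAMGO binding was measured. Results are % of untreated control; mean ± SE, three experiments in triplicate.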

[3] = molecular target: Kappa-type opioid receptor (Homo sapiens) (UniProt P41145); assay: Evaluation for the ability of kappa opioids to protect the [3H]-DAMGO binding site from alkylation; settings: Bos taurus; outline: as §2
Chain of Kappa-type opioid receptor (Homo sapiens) (P41145 whole entry): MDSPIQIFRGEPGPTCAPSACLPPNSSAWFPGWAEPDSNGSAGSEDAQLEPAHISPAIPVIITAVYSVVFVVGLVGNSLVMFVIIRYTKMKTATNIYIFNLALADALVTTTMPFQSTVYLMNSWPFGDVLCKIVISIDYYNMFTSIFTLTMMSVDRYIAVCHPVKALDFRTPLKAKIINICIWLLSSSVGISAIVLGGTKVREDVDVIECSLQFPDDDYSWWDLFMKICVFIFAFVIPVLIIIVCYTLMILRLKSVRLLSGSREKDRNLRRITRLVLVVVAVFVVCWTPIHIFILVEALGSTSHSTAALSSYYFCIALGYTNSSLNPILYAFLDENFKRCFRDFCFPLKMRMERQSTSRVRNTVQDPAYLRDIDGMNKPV

[4] = molecular target: Mu-type opioid receptor (Bos taurus) (UniProt P79350); assay: Evaluation for the ability of mu opioid to protect the [3H]DAMGO binding site from alkylation
[5] = molecular target: Mu-type opioid receptor (Bos taurus) (UniProt P79350); assay: Evaluation for the ability of mu opioids to protect the [3H]DAMGO binding site from alkylation; outline: as §2
[6] = molecular target: Mu-type opioid receptor (Bos taurus) (UniProt P79350); assay: Effect of DTT on Wash-Resistant Inhibition of [3H]DAMGO at 10 nM of the compound; outline: as §1

O=C(CSSCC(=O)N[C@@]12CCC(=O)[C@@H]3Oc4c(O)ccc5c4[C@@]31CCN(CC1CC1)[C@@H]2C5)N[C@@]12CCC(=O)[C@@H]3Oc4c(O)ccc5c4[C@@]31CCN(CC1CC1)[C@@H]2C5
IC50 (Mu-type opioid receptor): 3.29 nM
inhibition [1]: 63%
Activity [2]: 25
Activity [3]: 30

Oc1ccc2c3c1O[C@H]1c4[nH]c5ccccc5c4C[C@@]4(O)[C@@H](C2)N(CC2CC2)CC[C@]314
Activity [4]: 25

CN1CC[C@]23c4c5ccc(O)c4O[C@H]2[C@@H](O)C=C[C@H]3[C@H]1C5
Activity [4]: 67

C=CCN(CC=C)[C@@H](Cc1ccc(O)cc1)C(=O)NC(C)(C)C(=O)NC(C)(C)C(=O)N[C@@H](Cc1ccccc1)C(=O)N[C@@H](CC(C)C)C(=O)O ({Tyr(Nα,Nα-allyl2)}-[Aib][Aib]FL-OH)
Activity [4]: 24

CN1CC[C@]23c4c5ccc(O)c4O[C@H]2C(=O)CC[C@@]3(NC(=O)CSSCC(=O)N[C@@]23CCC(=O)[C@@H]4Oc6c(O)ccc7c6[C@@]42CCN(C)[C@@H]3C7)[C@H]1C5
Activity [5]: 25
inhibition [6]: 50%
IC50 (Mu-type opioid receptor): 0.4 nM
